# Laboratory results: the array DNA melting data of Ke et al. (doi:10.1101/2024.01.08.574731)
# How the values were obtained:
# [1] = melting temperature; fluorescence melt of hairpins on a sequencing array, two-state fit, raised by 9.35 °C to match UV melts; conditions: sodium 0.088 M
# Summary of the method: (§1)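 Hairpins were imaged by Cy3 fluorescence on a sequenced MiSeq flow cell with annealed Cy3 and quencher oligos, in 50 mM Na-HEPES pH 8.0, 25 mM NaCl, in 2.5 °C steps up to 60 °C. Bootstrapped two-state fits of normalised signals gave melting temperature and folding enthalpy. Four replicates were combined by inverse variance, and fitted temperatures were raised by 9.35 °C to match UV melts.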
# [2] = folding enthalpy; higher = less favourable; fluorescence melt of hairpins on a sequencing array, two-state fit; conditions: sodium 0.088 M
# Summary of the method: as §1
Sequence,Tm [1] [°C],folding enthalpy [2] [kcal/mol]
GCCATGCGAAAGCGAGGC (((..((....))..))),60,-21.6
GCAAGGGGAAACCCTCAC (..((((....))))..),25.2,-9.15
GACCGAACGAAAGTTGTC (((..(((....)))))),29.5,-17
GCATTGCGAAAGCCCTGC (((..((....))..))),34.5,-14.6
GAGCACGAAAGTGTTCTC ((((((....)))..))),52.1,-25.5
GATCTCATCAGAGATC ((((((....)))))),55.6,-35.2
GTAGGCGAAAGCCGGTAC ((((((....)))..))),42.2,-10.7
GATCTGGCAACAGATC ((((((....)))))),57.6,-35
GAGCAGGAAACTGCTC ((((((....)))))),62.3,-37.8
GTGATCGAAAGATGCAC ((((((....))).))),38.7,-19.6
GTTCGGGGAAACCCGAAC (((((((....))))))),69,-39.6
GTCGACCGAAAGGTTGAC (((.(((....))).))),62.2,-34.8
GATCTGTCGCAGATC ((((((...)))))),48.5,-24.5
GGATTTTCGAAAGAATCC (((..(((....)))))),31.4,-17.7
GCGGACGAAAGTCCCGC ((((((....))).))),67.1,-20.8
GGGGAAGGAAACTCCCCC ((((.((....)).)))),46.9,-24.8
GGACACGAAAGTGGCTCC ((((((....)))..))),49,-11.8
GCTTTAGGAAACTGAAGC ((((.((....)).)))),42.4,-30.1
GGGGTCGAAAGACTCCC ((((((....))).))),57,-30.9

Sequence,Tm [1] [°C],folding enthalpy [2] [kcal/mol]
GTGATAGCGAAAGCTCAC (((..(((....)))))),44.9,-18.9
GACCAGGGAAACCTGGTC (((((((....))))))),67.5,-34.4
GCTGCTGGAAACAGTGGC ((..(((....)))..)),47.6,-40.2
GTGGTTGGAAACGACTAC ((.((.(....).)).)),41.8,-25.7
GTCGTCCGAAAGGATGAC (((.(((....))).))),62.1,-54.4
GTGGACGGAAACGTCTAC ((.((((....)))).)),52.2,-24.9
GACTTGACGAAAGTCGTC (((..(((....)))))),51.7,-15.8
GAGTGCGGAAACACACTC (((((.(....).))))),47.5,-28.4
GACCCCGAAAGGGCGGTC ((((((....)))..))),45.9,-17.2
GATCGAATAATCGATC ((((((....)))))),47.6,-30.8
GTGTCGCGAAAGCGCAC (((.(((....)))))),56.6,-18.8
GCGGCAGGAAACCGCCAC (.(((.(....).))).),47.5,-12.7
GGCTACGGAAACGCAGCC ((((.((....)).)))),52.6,-53
GAGGTAGGAAACTACTTC ((.((((....)))).)),32.5,-30.1
GGCCCCGAAAGGGTGGCC ((((((....)))..))),61.6,-22.7
GGTAGACGAAAGTCACC (((.(((....)))))),50.8,-23.6
GCTACGCGAAAGCCTAGC ((((.((....)).)))),45.6,-23.3
GGACTAGGAAACTGGTCC ((((.((....)).)))),50.9,-41.6
GAGGGGGCGAAAGCCCTC (((..(((....)))))),40.6,-7.85
